In paper PMC5696082 (Analytical biochemistry, 2017):

Legend:
PON1 = PON1 (Homo sapiens, UniProt P27169); assay: Potency of esterase inhibitors, PON1; assay type: biochemical
Method in brief: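 PON1 used as crude lysate of baculovirus-infected insect cells in PBS. Added to 2-fold serial inhibitor dilutions (top concentration at most 100 µM) and preincubated 5 min. Cyanohydrin ester substrate then added to 50 µM final, DMSO ≤2%, in 100 mM phosphate pH 8, 0.1 mg/mL BSA, 37°C. Fluorescence (ex 330/em 465 nm) read kinetically for 10 min. IC50 from linear regression of log[inhibitor] against % remaining activity; triplicates, single experiment.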

AADAC = target: T1, AADAC (Homo sapiens, UniProt P22760); assay: Potency of esterase inhibitors, AADAC; assay type: biochemical
T1 sequence (P22760 1-399): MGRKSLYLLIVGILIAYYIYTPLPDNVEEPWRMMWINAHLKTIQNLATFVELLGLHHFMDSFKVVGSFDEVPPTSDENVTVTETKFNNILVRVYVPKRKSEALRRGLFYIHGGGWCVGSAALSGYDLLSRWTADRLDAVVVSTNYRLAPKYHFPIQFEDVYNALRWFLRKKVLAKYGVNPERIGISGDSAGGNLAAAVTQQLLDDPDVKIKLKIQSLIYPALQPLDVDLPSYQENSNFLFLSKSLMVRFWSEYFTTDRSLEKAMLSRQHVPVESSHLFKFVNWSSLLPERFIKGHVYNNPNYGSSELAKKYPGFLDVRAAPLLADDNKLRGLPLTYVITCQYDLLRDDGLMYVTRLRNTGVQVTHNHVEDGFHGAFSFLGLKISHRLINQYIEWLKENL

FAAH [1] = target: T2, FAAH (Homo sapiens, UniProt O00519); assay: Potency of esterase inhibitors, FAAH; assay type: biochemical
T2 sequence (O00519 1-579): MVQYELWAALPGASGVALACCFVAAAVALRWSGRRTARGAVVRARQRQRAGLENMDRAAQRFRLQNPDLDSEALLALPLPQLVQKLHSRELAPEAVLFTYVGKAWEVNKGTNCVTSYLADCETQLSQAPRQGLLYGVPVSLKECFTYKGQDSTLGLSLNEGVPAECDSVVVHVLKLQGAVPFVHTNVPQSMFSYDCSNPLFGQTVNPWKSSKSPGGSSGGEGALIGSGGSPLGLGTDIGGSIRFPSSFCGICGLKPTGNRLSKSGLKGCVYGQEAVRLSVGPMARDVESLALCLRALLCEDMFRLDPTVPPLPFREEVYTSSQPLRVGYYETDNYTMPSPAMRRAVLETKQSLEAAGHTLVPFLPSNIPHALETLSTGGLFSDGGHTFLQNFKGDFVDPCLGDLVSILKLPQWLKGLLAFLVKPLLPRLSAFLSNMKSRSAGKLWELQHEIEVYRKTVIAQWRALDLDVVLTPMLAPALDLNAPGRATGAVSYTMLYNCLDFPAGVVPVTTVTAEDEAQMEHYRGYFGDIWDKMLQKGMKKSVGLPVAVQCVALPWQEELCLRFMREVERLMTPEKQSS

hCE2 [2] = target: T3, hCE2 (Homo sapiens, UniProt O00748); assay: Potency of esterase inhibitors, hCE2; assay type: biochemical
T3 sequence (O00748 27-559): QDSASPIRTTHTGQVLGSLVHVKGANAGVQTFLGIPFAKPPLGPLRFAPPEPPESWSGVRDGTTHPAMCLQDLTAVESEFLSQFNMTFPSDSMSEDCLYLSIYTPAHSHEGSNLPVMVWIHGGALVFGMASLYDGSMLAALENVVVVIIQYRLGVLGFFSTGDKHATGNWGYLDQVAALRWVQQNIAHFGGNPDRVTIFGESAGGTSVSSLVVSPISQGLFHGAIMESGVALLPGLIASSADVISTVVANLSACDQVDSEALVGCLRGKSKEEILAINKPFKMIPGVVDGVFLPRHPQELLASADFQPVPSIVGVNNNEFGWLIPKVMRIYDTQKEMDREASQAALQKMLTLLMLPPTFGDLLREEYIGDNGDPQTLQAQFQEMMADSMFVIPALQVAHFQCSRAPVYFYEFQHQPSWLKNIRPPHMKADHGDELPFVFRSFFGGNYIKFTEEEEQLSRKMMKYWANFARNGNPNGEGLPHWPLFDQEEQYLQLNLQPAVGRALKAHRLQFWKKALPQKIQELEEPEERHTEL

hCE3 [3] = target: T4, hCE3 (Homo sapiens, UniProt Q6UWW8); assay: Potency of esterase inhibitors, hCE3; assay type: biochemical
T4 sequence (Q6UWW8 27-571): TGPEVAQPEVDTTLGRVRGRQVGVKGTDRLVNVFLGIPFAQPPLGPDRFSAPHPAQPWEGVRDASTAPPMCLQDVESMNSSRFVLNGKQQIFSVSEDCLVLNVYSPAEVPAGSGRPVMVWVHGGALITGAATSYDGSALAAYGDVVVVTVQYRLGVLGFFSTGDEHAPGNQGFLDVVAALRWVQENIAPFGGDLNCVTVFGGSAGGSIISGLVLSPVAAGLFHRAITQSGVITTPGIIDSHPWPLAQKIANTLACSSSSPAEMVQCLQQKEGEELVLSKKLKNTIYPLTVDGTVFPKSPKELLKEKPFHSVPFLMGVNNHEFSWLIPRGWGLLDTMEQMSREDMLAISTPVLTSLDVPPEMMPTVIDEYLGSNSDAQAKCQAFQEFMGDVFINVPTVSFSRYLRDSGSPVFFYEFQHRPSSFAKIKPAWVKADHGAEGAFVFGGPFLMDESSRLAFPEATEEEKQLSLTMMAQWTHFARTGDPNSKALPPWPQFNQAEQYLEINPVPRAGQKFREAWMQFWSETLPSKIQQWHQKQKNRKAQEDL

hCE1 [4] = target: T5, hCE1 (Homo sapiens, UniProt P23141); assay: Potency of esterase inhibitors, hCE1; assay type: biochemical
T5 sequence (P23141 18-567): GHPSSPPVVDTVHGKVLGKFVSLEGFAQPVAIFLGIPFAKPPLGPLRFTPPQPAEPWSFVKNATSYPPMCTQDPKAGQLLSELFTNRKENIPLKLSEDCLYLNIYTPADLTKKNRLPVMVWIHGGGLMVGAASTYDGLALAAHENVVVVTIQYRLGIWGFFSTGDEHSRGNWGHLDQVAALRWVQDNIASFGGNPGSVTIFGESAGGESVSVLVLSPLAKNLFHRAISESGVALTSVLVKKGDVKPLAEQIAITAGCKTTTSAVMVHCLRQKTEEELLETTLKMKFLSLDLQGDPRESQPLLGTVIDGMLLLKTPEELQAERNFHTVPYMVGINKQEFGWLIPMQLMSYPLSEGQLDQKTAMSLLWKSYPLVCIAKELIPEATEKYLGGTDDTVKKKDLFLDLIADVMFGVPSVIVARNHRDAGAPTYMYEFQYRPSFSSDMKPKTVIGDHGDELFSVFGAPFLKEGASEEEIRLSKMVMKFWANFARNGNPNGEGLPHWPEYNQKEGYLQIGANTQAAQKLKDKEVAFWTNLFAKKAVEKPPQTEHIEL

[5] = Background hydrolysis of substrates in phosphate buffer; assay type: physicochemical; conditions: phosphate buffer 100 mM, pH 8, 0.1 mg/mL BSA
hCE1 [6] = target: T5, hCE1; assay: Limit of detection and quantification for hCE1 using partially purified enzyme; assay type: biochemical; conditions: [S] = 50 µM; for LOD for hCE1: S/N > 3; for LOQ for hCE1: S/N > 9
Method in brief: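 Partially purified recombinant hCE1, without any matrix, diluted into wells with substrate at 50 µM. Assay run in 100 mM sodium phosphate, pH 8, 0.1 mg/mL BSA, 1% DMSO, at 37°C. S/N taken as mean signal of enzyme wells over the SD of […], quadruplicates in one experiment. LOD set as the lowest level with S/N > 3; LOQ as S/N > 9.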

Intestine S9 = assay: Substrate hydrolysis by pooled tissue S9, intestine; assay type: biochemical, human
Method in brief: (§1)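 Commercial pooled human tissue S9 fraction added to substrate at 50 µM final in 100 mM sodium phosphate, pH 8.0, 0.1 mg/mL BSA. Fluorescence monitored every 30 s for at least 10 min at 37°C. Specific activity given as the mean of triplicates in one experiment, or mean ± standard deviation of 3 independent experiments run in triplicate.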

Liver S9 = assay: Substrate hydrolysis by pooled tissue S9, liver; assay type: biochemical, human
Method in brief: as §1

hCE1 [7] = target: T5, hCE1; assay: Specific activity of hCE1 towards substrates; assay type: biochemical
Method in brief: (§2)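 Enzymes expressed in baculovirus-infected High Five cells: hCE1 CHAPS-solubilised from the 100,000 g pellet, then DEAE-purified; hCE2/hCE3 crude soluble fraction; FAAH crude insoluble fraction. Substrate added to 50 µM final in 100 mM sodium phosphate pH 8.0, 0.1 mg/mL BSA, 1% DMSO. Fluorescence read every 30 s for ≥10 min at 37°C. Rates corrected for estimated purity: hCE1 25%, hCE2 4%, hCE3 3.5% (3% in footnotes), FAAH 6.9%. Triplicates.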

Lung S9 = assay: Substrate hydrolysis by pooled tissue S9, lung; assay type: biochemical, human
Method in brief: as §1

Kidney S9 = assay: Substrate hydrolysis by pooled tissue S9, kidney; assay type: biochemical, human
Method in brief: as §1

hCE2 [8] = target: T3, hCE2; assay: Specific activity of hCE2 towards substrates; assay type: biochemical
Method in brief: as §2

hCE3 [9] = target: T4, hCE3; assay: Specific activity of hCE3 towards substrates; assay type: biochemical
Method in brief: as §2

FAAH [10] = target: T2, FAAH; assay: Specific activity of FAAH towards substrates; assay type: biochemical; conditions: Table 2; [S] = 50 µM, 37°C, pH 8; estimated 6.9% purity
Method in brief: as §2

[11] = Kinetic mode (30 s intervals for 30 minutes)

Sequence of PON1 (P27169 whole entry, species assumed): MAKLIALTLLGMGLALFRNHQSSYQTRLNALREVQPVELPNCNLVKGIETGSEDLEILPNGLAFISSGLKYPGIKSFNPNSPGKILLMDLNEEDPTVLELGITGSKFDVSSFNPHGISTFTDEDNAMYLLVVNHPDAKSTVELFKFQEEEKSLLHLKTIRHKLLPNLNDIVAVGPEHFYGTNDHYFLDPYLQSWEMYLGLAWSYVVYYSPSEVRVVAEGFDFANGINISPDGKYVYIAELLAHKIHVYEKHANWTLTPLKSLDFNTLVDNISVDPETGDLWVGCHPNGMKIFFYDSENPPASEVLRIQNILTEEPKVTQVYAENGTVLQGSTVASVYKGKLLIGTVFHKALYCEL

## NC(Cc1cc(I)c(Oc2cc(I)c(O)c(I)c2)c(I)c1)C(=O)O (stereo not drawn) [Thyroxine]
PON1
  IC50: 2.1 µM
AADAC
  IC50: 0.73 µM
FAAH [1]
  IC50: > 100 µM
hCE2 [2]
  IC50: 16 µM
hCE2 [2]; from IC50 values
  Selectivity hCE2/hCE1: 0.094
hCE3 [3]
  IC50: 23 µM
hCE1 [4]
  IC50: 1.5 µM

## COc1ccc(C(=O)C(=O)c2ccccc2Cl)cc1OC [2-chloro-3’,4’- dimethoxybenzil, 2-chloro-3’,4’-dimethoxybenzil]
PON1
  IC50: 25 µM
AADAC
  IC50: > 100 µM
FAAH [1]
  IC50: 7.6 µM
hCE3 [3]
  IC50: > 100 µM
hCE1 [4]
  IC50: 2.5 µM

## COc1ccc2cc(C(C#N)OC(C)=O)ccc2c1 (stereo not drawn) [CMNA, cyano(6-methoxynaphthalen-2-yl)methyl acetate]
[5]
  Rate of background hydrolysis: 20 pmol/min
hCE1 [6]; Endpoint mode 1 hour
  LOD for hCE1: 0.98 ng
  LOQ for hCE1: 7.8 ng
hCE1 [6]; Endpoint mode 4 hours
  LOD for hCE1: 3.9 ng
hCE1 [6]; Endpoint mode 24 hours
  LOD for hCE1: 0.06 ng
hCE1 [6]; [11]
  LOD for hCE1: 2.0 ng
  LOQ for hCE1: 3.9 ng
Intestine S9
  Hydrolysis Specific Activity: 74 ± 3 pmol/min/µg
Liver S9
  Hydrolysis Specific Activity: 180 ± 30 pmol/min/µg
hCE1 [7]; Table 2, [S] = 50 µM, 37°C, pH 8, estimated 25% purity
  hCE1 Specific activity: 3000 pmol/min/µg
hCE1 [7]; Table 6, hCE1
  Hydrolysis Specific Activity: 3,000 pmol/min/µg
Lung S9
  Hydrolysis Specific Activity: 13 ± 1 pmol/min/µg
Kidney S9
  Hydrolysis Specific Activity: 15 ± 5 pmol/min/µg
hCE2 [8]; Table 2, [S] = 50 µM, 37°C, pH 8, estimated 4% purity
  hCE2 Specific activity: 11000 pmol/min/µg
hCE2 [8]; Table 6, hCE2
  Hydrolysis Specific Activity: 11,000 pmol/min/µg
hCE3 [9]; Table 2, [S] = 50 µM, 37°C, pH 8, estimated 3% purity
  hCE3 Specific activity: 150 pmol/min/µg
hCE3 [9]; Table 6, hCE3
  Hydrolysis Specific Activity: 150 pmol/min/µg
FAAH [10]
  FAAH Specific activity: 13 pmol/min/µg
